Laboratory results reported in article PMC2731475 (Journal of the American Chemical Society, 2009).
Where two headings read alike, the source gives them in different places. Values belong to the molecule of their own block, whether it stands above or below them.

Legend:
[1] = test system: RNAs containing a 1×1 nucleotide CC internal loop; conditions: cited from earlier work
DNA1 = assay: Fluorescence binding assay, DNA1; conditions: for Kd: DNA1, DNA hairpin with 5′AATT/3′TTAA
In short: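 The DNA hairpin was titrated into 1 μM test compound in 8 mM sodium phosphate pH 7.0, 185 mM NaCl, 1 mM EDTA. After 5 min incubation, fluorescence was read at ex 360/40 and em 460/40. Fraction bound/[nucleic acid] was plotted against fraction bound to obtain binding constants.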

mice = conditions: cited from earlier work
5′CUG/3′GUC = conditions: studies on 5′UTR of thymidylate synthetase mRNA; cited from earlier work
RNA1 = assay: Fluorescence binding assay, RNA1
In short: (§1)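 RNA hairpins were annealed in 8 mM sodium phosphate pH 7.0, 185 mM NaCl, 1 mM EDTA at 60 °C for 1 min and slowly cooled. They were titrated into 1 μM test compound in the same buffer and read after 5 min as fluorescence (ex 360/40, em 460/40). Plots were fraction bound/[RNA] versus fraction bound, fitted to a large-ligand lattice-binding equation giving the microscopic dissociation constant.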

RNA2 = assay: Fluorescence binding assay, RNA2; conditions: RNA2, single 5′CUG/3′GUC (DM1) motif
In short: as §1

RNA3 = assay: Fluorescence binding assay, RNA3
In short: as §1

RNA4 = assay: Fluorescence binding assay, RNA4
In short: as §1

RNA5 = assay: Fluorescence binding assay, RNA5
In short: as §1

RNA6 = assay: Fluorescence binding assay, RNA6
In short: as §1

RNA7 = assay: Fluorescence binding assay, RNA7
In short: as §1

RNA8 = assay: Fluorescence binding assay, RNA8
In short: as §1

RNA9 = assay: Fluorescence binding assay, RNA9
In short: as §1

RNA10 = assay: Fluorescence binding assay, RNA10
r(CUG)109 [2] = assay: Fluorescence binding assay, r
In short: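 r(CUG)109, transcribed from BamHI-linearised plasmid and gel-purified, was annealed at 60 °C for 1 min in pH 7.0 phosphate/185 mM NaCl/EDTA buffer. It was titrated into test compound (1 μM; 5 μM for one monomeric ligand) and fluorescence read after 5 min. Data were fitted to a lattice-binding equation with N repeat units. Selectivity = Kd(herring sperm DNA)/Kd(r(CUG)109).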

herring sperm DNA = assay: Fluorescence binding assay, herring sperm DNA
In short: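 Herring sperm DNA was annealed at 90 °C for 3 min in 8 mM sodium phosphate pH 7.0, 185 mM NaCl, 1 mM EDTA and slowly cooled. It was titrated into 1 μM test compound, and fluorescence (ex 360/40, em 460/40) was read after 5 min. Fraction bound/[DNA] versus fraction bound was fitted to a straight line for Kd.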

r(CUG)109-MBNL1 complex = assay: r; type: biochemical
RNA11-MBNL1 complex = assay: MBNL1-RNA11; type: biochemical
RNA12-MBNL1 complex = assay: MBNL1-RNA12; type: biochemical
RNA12 [3] = assay: Binding of MBNL1 to RNA12; conditions: MBNL1, RNA12 versus RNA11
RNA13 [4] = assay: Binding of MBNL1 to RNA13; conditions: MBNL1, RNA13 versus RNA11
RNA14 [5] = assay: Binding of MBNL1 to RNA14
RNA16 [6] = assay: Binding of MBNL1 to RNA16; conditions: MBNL1, RNA16 versus RNA11
RNA17 = assay: Binding of MBNL1 to RNA17
r(CUG)109 [7] = conditions: MBNL1 binding to r(CUG)109; cited from earlier work
RNA11 = conditions: MBNL1 binding to RNA11, gel retardation; cited from earlier work
RNA12 [8] = conditions: MBNL1 binding to RNA12, gel retardation; cited from earlier work
RNA13 [9] = conditions: MBNL1 binding to RNA13, gel retardation; cited from earlier work
RNA14 [10] = conditions: MBNL1 binding to RNA14, gel retardation; cited from earlier work
RNA15 = conditions: MBNL1 binding to RNA15, gel retardation; cited from earlier work
RNA16 [11] = conditions: MBNL1 binding to RNA16, gel retardation; cited from earlier work

Molecule: Cn1cc(NC(=O)c2cc(NC(=O)c3cc(NC=O)cn3C)cn2C)cc1C(=O)NCCC(=N)N [distamycin]
- affinity for RNAs containing a 1×1 nucleotide CC internal loop [1]: nanomolar affinities

Molecule: CN1CCN(c2ccc3[nH]c(-c4ccc5[nH]c(-c6ccc(O)cc6)nc5c4)nc3c2)CC1 [Compound 1, Hoechst 33258]
- Kd (DNA1): 280 nM
- tolerability and toxicity in mice (mice): well tolerated by and non-toxic to mice
- affinity for 5′CUG/3′GUC (5′CUG/3′GUC): nanomolar affinity

Molecule: N=C(N)c1ccc(-c2cc3ccc(C(=N)N)cc3[nH]2)cc1 [DAPI, 2-(4-amidinophenyl)-1H-indole-6-carboxamidine]
- affinity for RNAs containing a 1×1 nucleotide CC internal loop [1]: nanomolar affinities

- Kd (RNA1; RNA1, fully paired hairpin cassette): 1700 ± 70 nM
- Specificity to RNA2 (RNA1; RNA1 versus RNA2): 13.1
- binds RNA2 more tightly than RNA1 (RNA1; RNA2 over RNA1): 13 fold
- Kd (RNA2): 130 ± 25 nM
- binds RNA2 more tightly than RNA3 (RNA3; 5′CUG/3′GUC (RNA2) versus 5′CUC/3′GUG (RNA3)): > 8 fold
- Kd (RNA3; RNA3, 5′CUC/3′GUG): 1050 ± 212 nM
- Specificity to RNA2 (RNA3; RNA3 versus RNA2): 8.0
- Kd (RNA4; RNA4, 1×1 UU loop with AU closing pairs): 370 ± 107 nM
- Specificity to RNA2 (RNA4; RNA4 versus RNA2): 2.8
- weaker binding than to RNA2 (RNA4; loop GC pairs (RNA2) changed to AU (RNA4)): Approximately 3 fold
- Kd (RNA5; RNA5, 1×1 UU loop with GU closing pairs): 810 ± 150 nM
- Specificity to RNA2 (RNA5; RNA5 versus RNA2): 6.2
- weaker binding than to RNA2 (RNA5; loop GC pairs (RNA2) changed to GU (RNA5)): ~6 fold
- Specificity to RNA2 (RNA6; RNA6 versus RNA2): 2.2
- Specificity to RNA2 (RNA7; RNA7 versus RNA2): ∼7.7
- Kd (RNA8; RNA8): 520 ± 18 nM
- Specificity to RNA2 (RNA8; RNA8 versus RNA2): 4.0
- Kd (RNA9; RNA9, 1×1 AA loop (SCA3 motif)): 450 ± 100 nM
- Specificity to RNA2 (RNA9; RNA9 versus RNA2): 3.5
- Kd (RNA10; RNA10, 1×1 AA loop): 820 ± 160 nM
- Specificity to RNA2 (RNA10; RNA10 versus RNA2): 6.3
- Kd (DNA1): 250 ± 63 nM
- Specificity to RNA2 (DNA1; DNA1 versus RNA2): 1.9
- specific for RNA2 over DNA1 (DNA1; RNA2 over DNA1): ~2 fold
- specificity for r(CUG)109 versus herring sperm DNA (r(CUG)109 [2]): 0.7 fold
- Selectivity for r(CUG)109 over herring sperm DNA (r(CUG)109 [2]; Kd herring sperm DNA divided by Kd r(CUG)109): 0.73
- Kd (r(CUG)109 [2]; r(CUG)109 hairpin, 54 DM1 motifs): 150 ± 25 nM
- Kd (herring sperm DNA): 110 ± 19 nM
- IC50 (r(CUG)109-MBNL1 complex; 0.65 pmoles r(CUG)109 immobilized, 3.7 μM bulk yeast tRNA, 32 pmoles MBNL1): 110000 ± 20000 nM
- inhibition of the MBNL1-r(CUG)109 interaction (r(CUG)109-MBNL1 complex; in the presence of bulk yeast tRNA): ≥ 95%
- IC50 (RNA11-MBNL1 complex; RNA 11, Condition A: 7.5 pmoles of MBNL1 per well): 30200 ± 6800 nM
- IC50 (RNA11-MBNL1 complex; RNA 11, Condition B: 2.0 pmoles of MBNL1 per well): 38100 ± 6900 nM
- IC50 (RNA12-MBNL1 complex; RNA 12, Condition A: 7.5 pmoles of MBNL1 per well): 48400 ± 9900 nM
- IC50 (RNA12-MBNL1 complex; RNA 12, Condition B: 2.0 pmoles of MBNL1 per well): 21100 ± 500 nM
Molecule: CN1CCN(c2ccc3nc(-c4ccc5nc(-c6cccc(OCCCC(=O)NCCCN=[N+]=[N-])c6)[nH]c5c4)[nH]c3c2)CC1 [Compound 2, meta-(N-(3-azidopropyl)-4-oxybutanamide)-Hoechst]
- Kd (RNA6; RNA6, 1×1 CC loop): 290 ± 50 nM
- Kd (RNA7; RNA7, 1×1 CC loop): ~1000 nM

- Specificity to DM1 RNA11 (RNA12 [3]): 2.5
- weaker than the DM1-MBNL1 complex (RNA12 [3]): 2.5 fold
- Specificity to DM1 RNA11 (RNA13 [4]): 0.8
- higher affinity than the DM1-MBNL1 complex (RNA14 [5]; MBNL1, DM2 RNA14): 2 fold
- Specificity to DM1 RNA11 (RNA14 [5]; MBNL1, RNA14 versus RNA11): 0.5
- Specificity to DM1 RNA11 (RNA16 [6]): 3.7
- Specificity to DM1 RNA11 (RNA17; MBNL1, RNA17 versus RNA11): >4
- Kd (RNA17; MBNL1 binding to fully paired RNA17): > 1000 nM
B1: MBNL1: Muscleblind-like 1 protein, alternative splicing regulator that binds expanded rCUG repeats (protein, UniProt Q9NR56 1-388, looked up)
Muscleblind-like protein 1: MAVSVTPIRDTKWLTLEVCREFQRGTCSRPDTECKFAHPSKSCQVENGRVIACFDSLKGRCSRENCKYLHPPPHLKTQLEINGRNNLIQQKNMAMLAQQMQLANAMMPGAPLQPVPMFSVAPSLATNASAAAFNPYLGPVSPSLVPAEILPTAPMLVTGNPGVPVPAAAAAAAQKLMRTDRLEVCREYQRGNCNRGENDCRFAHPADSTMIDTNDNTVTVCMDYIKGRCSREKCKYFHPPAHLQAKIKAAQYQVNQAAAAQAAATAAAMTQSAVKSLKRPLEATFDLGIPQAVLPPLPKRPALEKTNGATAVFNTGIFQYQQALANMQLQQHTAFLPPVPMVHGATPATVSAATTSATSVPFAATATANQIPIISAEHLTSHKYVTQM
- Kd (r(CUG)109 [7]): 300 ± 93 nM
- Kd (RNA11): 250 ± 10 nM
- Kd (RNA12 [8]): 630 ± 70 nM
- Kd (RNA13 [9]): 200 ± 30 nM
- Kd (RNA14 [10]): 120 ± 40 nM
- Kd (RNA15): > 2500 nM
- Kd (RNA16 [11]): 920 ± 150 nM
